≈ marks a conversion by molar mass, not a printed value.
Key:
Assay type in all cases: functional
P388 [1] = assay: Cytotoxicity against mouse P388 cells after 72 hrs by MTT assay
Summary of the method: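 P-388D1 murine leukemia cells (ATCC CCL 46) were incubated 72 h with a two-fold dilution series of sample. Growth was read by MTT tetrazolium staining absorbance. The concentration giving 50% of solvent-control growth was determined. Values are means of replicates. Mitomycin C at 0.06 μg/mL served as positive control.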

P388 [2] = assay: Cytotoxicity against mouse P388 cells at 0.06 ug/mL after 72 hrs by MTT assay; conditions: P388, 72 h, read-out: GI
Summary of the method: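 Mitomycin C positive control at 0.06 μg/mL on P-388D1 murine leukemia cells (ATCC CCL 46), 72 h incubation. Growth was read by MTT tetrazolium absorbance and expressed as percent inhibition relative to a solvent control.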

NCI-H522 = assay: Cytotoxicity against human NCI-H522 cells
[3] = Cytotoxicity against human NCI60 cells
CCRF-CEM = assay: Cytotoxicity against human CCRF-CEM cells
[4] = Mus musculus, P388, 72 h, read-out: GI50

| Compound | GI50 (P388 [1]; [4]) | other results |
| --- | --- | --- |
| C=C1CCC2CC1C(C)(C)CC(OC(=O)/C=C/c1ccc(O)c(O)c1)/C=C\2C (stereo unspecified) [BAZZANENEYL CAFFEATE] | 0.9 µg/mL (≈ 2.35 µM) |  |
| O=C(O)/C=C/c1ccc(O)c(O)c1 [CAFFEIC ACID] | > 25 µg/mL |  |
| O=C(/C=C/c1ccc(O)c(O)c1)O[C@H](C(=O)O)[C@H](OC(=O)/C=C/c1ccc(O)c(O)c1)C(=O)O [CHICORIC ACID] | > 25 µg/mL |  |
| CO[C@@]12[C@H](COC(N)=O)C3=C(C(=O)C(C)=C(N)C3=O)N1C[C@@H]1N[C@@H]12 [MITOMYCIN] |  | inhibition of growth at 0.06 µg/mL (P388 [2]): 43% |
| C[C@@H]1CC[C@@]2(C)[C@H](C)/C(=C/CO)CC[C@@]12C [NAVICULOL] | > 25 µg/mL |  |
| C[C@@H]1CC[C@@]2(C)[C@H](C)/C(=C\COC(=O)/C=C/c3ccc(O)c(O)c3)CC[C@@]12C [NAVICULYL CAFFEATE] | 0.8 µg/mL (≈ 2.08 µM) | GI50 (NCI-H522): 0.5 µg/mL (≈ 1.3 µM); GI50 [3]: 2.5 µg/mL (≈ 6.5 µM); GI50 (CCRF-CEM): 0.4 µg/mL (≈ 1.04 µM); GI50 (P388 [1]): 1.1 µg/mL (≈ 2.86 µM) |
| CC(C)=CCOC(=O)/C=C/c1ccc(O)c(O)c1 [PRENYL CAFFEATE] | 6.9 µg/mL (≈ 27.8 µM) |  |

From ChEMBL document CHEMBL1154571, “A cytotoxic sesquiterpene caffeate from the liverwort Bazzanianovae-zelandiae” (2000)
